# Results from ChEMBL document CHEMBL3351355, “Structure-affinity/activity relationships of 1,4-dioxa-spiro[4.5]decane based ligands at α1 and 5-HT1A receptors” (Eur J Med Chem, 2014).
# What was measured:
# [1] = target: T1, Alpha-1D adrenergic receptor (Homo sapiens, UniProt P25100); test: Displacement of [3H]prazosin from human recombinant alpha1D adrenoceptor expressed in CHO cells after 30 mins by liquid scintillation counting; type: cell-based
# T1 sequence (P25100 whole entry): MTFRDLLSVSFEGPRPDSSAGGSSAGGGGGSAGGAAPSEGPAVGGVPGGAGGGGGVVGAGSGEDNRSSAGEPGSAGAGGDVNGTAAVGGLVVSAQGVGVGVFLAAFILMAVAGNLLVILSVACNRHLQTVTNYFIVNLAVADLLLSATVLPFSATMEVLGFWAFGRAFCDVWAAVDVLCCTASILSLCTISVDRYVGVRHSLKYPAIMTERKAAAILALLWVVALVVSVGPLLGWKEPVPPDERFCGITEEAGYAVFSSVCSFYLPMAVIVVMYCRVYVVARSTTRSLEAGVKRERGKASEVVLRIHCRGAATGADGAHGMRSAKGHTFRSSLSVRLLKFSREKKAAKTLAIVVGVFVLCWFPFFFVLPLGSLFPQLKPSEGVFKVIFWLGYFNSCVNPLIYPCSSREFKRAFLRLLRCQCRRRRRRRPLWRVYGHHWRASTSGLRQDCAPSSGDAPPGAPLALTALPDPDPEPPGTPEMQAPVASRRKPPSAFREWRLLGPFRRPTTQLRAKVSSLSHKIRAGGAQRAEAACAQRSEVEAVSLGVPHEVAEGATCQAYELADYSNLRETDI
# In short: (§1)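 CHO cells were stably transfected by electroporation with each human α1 subtype. Membranes (70 µg protein) were incubated in 50 mM Tris pH 7.4 with 0.1–0.4 nM [3H]prazosin and competitor (1 pM–1 µM) for 30 min at 25 °C. Nonspecific binding with 10 µM tamsulosin. Filtration and scintillation counting. pKi from 2–3 experiments in duplicate.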
# [2] = target: T2, 5-hydroxytryptamine receptor 1A (Homo sapiens) (UniProt P08908); test: Agonist activity at human recombinant 5-HT1A receptor expressed in HeLa cells after 30 mins by [35S]GTPgammaS binding assay; type: functional, cell-based
# T2 sequence (whole entry): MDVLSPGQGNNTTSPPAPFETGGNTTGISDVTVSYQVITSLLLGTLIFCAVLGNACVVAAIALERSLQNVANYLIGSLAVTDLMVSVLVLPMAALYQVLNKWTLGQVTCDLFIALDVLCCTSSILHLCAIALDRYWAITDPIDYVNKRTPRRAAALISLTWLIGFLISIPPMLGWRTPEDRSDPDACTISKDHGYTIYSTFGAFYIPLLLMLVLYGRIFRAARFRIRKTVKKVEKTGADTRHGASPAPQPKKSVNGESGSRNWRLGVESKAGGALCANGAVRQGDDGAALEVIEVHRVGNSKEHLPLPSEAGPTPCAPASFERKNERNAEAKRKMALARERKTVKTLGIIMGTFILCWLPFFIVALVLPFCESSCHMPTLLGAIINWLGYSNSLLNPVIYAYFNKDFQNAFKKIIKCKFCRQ
# In short: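 HeLa membranes expressing human 5-HT1A (50–70 µg protein) in 20 mM HEPES, 3 mM MgSO4, 120 mM NaCl pH 7.4 with 30 µM GDP; test drug 0.01 nM–10 µM, 20 min at 30 °C, then 200 pM [35S]GTPγS for 30 min at 30 °C. Nonspecific with 10 µM GTPγS; filtration and scintillation counting. Emax as % of maximal 8-OH-DPAT stimulation; pD2 = −log EC50.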
# [3] = target: T3, Alpha-1B adrenergic receptor (Homo sapiens, UniProt P35368); test: Displacement of [3H]prazosin from human recombinant alpha1B adrenoceptor expressed in CHO cells after 30 mins by liquid scintillation counting; type: cell-based; in short: as §1
# T3 sequence (P35368 whole entry): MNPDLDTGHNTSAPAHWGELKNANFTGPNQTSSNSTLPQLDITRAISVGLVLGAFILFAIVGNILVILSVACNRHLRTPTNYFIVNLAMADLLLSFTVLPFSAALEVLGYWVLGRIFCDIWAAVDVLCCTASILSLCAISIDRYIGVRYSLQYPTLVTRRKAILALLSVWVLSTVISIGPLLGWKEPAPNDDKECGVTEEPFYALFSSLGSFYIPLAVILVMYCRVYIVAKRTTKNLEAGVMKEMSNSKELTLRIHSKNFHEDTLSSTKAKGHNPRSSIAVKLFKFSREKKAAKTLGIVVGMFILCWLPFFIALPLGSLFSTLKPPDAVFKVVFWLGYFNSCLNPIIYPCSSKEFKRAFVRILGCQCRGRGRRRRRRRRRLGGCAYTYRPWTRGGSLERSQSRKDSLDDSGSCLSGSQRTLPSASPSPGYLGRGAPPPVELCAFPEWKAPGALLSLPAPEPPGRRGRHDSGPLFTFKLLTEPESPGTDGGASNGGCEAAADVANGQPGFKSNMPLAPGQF
# [4] = target: T2, 5-hydroxytryptamine receptor 1A (Homo sapiens); test: Agonist activity at human recombinant 5-HT1A receptor expressed in HeLa cells after 30 mins by [35S]GTPgammaS binding assay relative to control; type: functional, cell-based
# In short: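 HeLa membranes (50–70 µg protein) in 20 mM HEPES, 3 mM MgSO4, 120 mM NaCl, pH 7.4, preincubated 20 min at 30 °C with 30 µM GDP and drug (0.01 nM–10 µM), then 200 pM [35S]GTPγS added for 30 min at 30 °C. Nonspecific binding with 10 µM GTPγS. Filtration and scintillation counting. Data expressed as % increase over basal, 8-OH-DPAT maximum = 100%. Emax and pD2 derived.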
# [5] = target: T4, 5-hydroxytryptamine receptor 1A (Homo sapiens, UniProt P08908); test: Displacement of [3H]8-OH-DPAT from human recombinant 5-HT1A receptor expressed in HeLa cells after 30 mins by liquid scintillation counting; type: cell-based
# T4 sequence (P08908 whole entry): T2 sequence (whole entry)
# In short: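 HeLa cells stably carrying genomic clone G-21 were grown in DMEM with 10% FCS, then lysed in Tris/EDTA pH 7.4. Membranes (80–90 µg protein) were incubated in 50 mM Tris, 2.5 mM MgCl2, 10 µM pargyline, pH 7.4, with 1 nM [3H]8-OH-DPAT and competitor (1 pM–1 µM) for 30 min at 30 °C, in triplicate. Nonspecific binding with 10 µM 5-HT. pKi from 2–3 experiments.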
compound,measurement,setting,value
COc1ccccc1N1CCN(CC2COC3(CC[S+]([O-])CC3)O2)CC1 (stereo not given),Ki,[1],42.7 nM
same,pD2,[2],8.13
same,Ki,[3],479 nM
same,Emax,[4],139%
same,Ki,[5],117 nM
